Target: GABA-A receptor; anion channel
Experiment: In vitro binding affinity at benzodiazepine receptor of rat cerebral cortical membranes by [3H]diazepam displacement.
Summary of the method: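 Rat cerebral cortex homogenised in 50 mM Tris-HCl pH 7.4, centrifuged at 20000g at 4 °C and washed three times. Membranes incubated with drug and 2 nM [3H]diazepam (final) for 120 min at 4 °C, then filtered and washed with ice-cold buffer. Nonspecific binding measured with 10 μM flunitrazepam (final). IC50 estimated from Hill plots.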

Compound | IC50 [nM]
CC(C)COc1cc2c(cn1)[nH]c1ccccc12 | 93
CC(C)(C)COc1cc2c3ccccc3nc-2c[nH]1 | 104
CC(C)(C)C(=O)c1cc2c3ccccc3nc-2c[nH]1 | 358
c1ccc(CNc2cc3c(cn2)[nH]c2ccccc23)cc1 | > 1280
Nc1cc2c(cn1)[nH]c1ccccc12 | > 25000
CCC(C)Oc1cc2c3ccccc3nc-2c[nH]1 (configuration not stated) | 471
c1ccc(COc2cc3c4ccccc4nc-3c[nH]2)cc1 | > 1000
CC(C)CCOc1cc2c3ccccc3nc-2c[nH]1 | 535

Organism: Mus musculus
Experiment: Tested for convulsive activity in pentylenetetrazole injected mice
Type: functional

Compound | ED50 [mg/kg]
CCOC(=O)c1cc2c(cn1)[nH]c1ccccc12 | 3.2
COc1cc2c(cn1)[nH]c1ccccc12 | 6
CCOc1cc2c(cn1)[nH]c1ccccc12 | 7
COC(=O)c1cc2c(cn1)[nH]c1ccccc12 [BETA-CCM] | 10
